Test results as given in ChEMBL document CHEMBL4052624, “Metallo-β-lactamase inhibitors by bioisosteric replacement: Preparation, activity and binding” (Eur J Med Chem, 2017).
≈ marks a conversion by molar mass, not a printed value. Calls of active or inactive are those of the source. No cut-off for these calls is given here.

Legend:
GIM-1 protein = GIM-1 protein (Pseudomonas aeruginosa, UniProt Q704V1); assay: Inhibition of Pseudomonas aeruginosa 6His-tagged GIM-1 (Q19 to D250 residues) expressed in Escherichia coli BL21 Star(DE3) pLysS using nitrocefin as substrate preincubated for 5 mins followed by substrate addition by spectrophotometric analysis
How it was run: (§1)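 His-tagged enzyme, TEV-cleaved, ~95% pure by SDS-PAGE. 10 nM enzyme with 16 inhibitor concentrations in a 2-fold series, in 50 mM HEPES pH 7.2 with ZnCl2 and BSA, preincubated 5 min at 25 °C. Then 100 µM substrate added: imipenem for NDM-1 read at 260 nm, nitrocefin for GIM-1 read at 482 nm. Initial rates in triplicate, fitted to a log[inhibitor] dose–response curve for IC50.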

Beta-lactamase VIM-2 [1] = target: T1, Beta-lactamase VIM-2 (Pseudomonas aeruginosa, UniProt Q9K2N0); assay: Inhibition of Pseudomonas aeruginosa 301-5473 6His-tagged VIM-2 (V27 to E268 residues) expressed in Escherichia coli BL21 Star(DE3) pLysS using nitrocefin as substrate preincubated for 5 mins followed by substrate addition by spectrophotometric analysis
How it was run: (§2)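 Purified VIM-2 and GIM-1 were each used at 10 nM in 50 mM HEPES pH 7.2 with ZnCl₂ and BSA. Each enzyme was preincubated with inhibitor at 25 °C for 5 min, using sixteen concentrations in a 2-fold series. Nitrocefin was then added and the absorbance rise at 482 nm was read. Initial velocities, measured in triplicate, were fitted to log[inhibitor] vs response curves to give IC50. Line 3 is the ratio of the two IC50s.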

Klebsiella pneumoniae [2] = assay: Inhibition of Klebsiella pneumoniae NDM1 expressed in Escherichia coli SNO3 whole cells using imipenem as substrate at 250 uM preincubated for 20 mins followed by substrate addition measured every min up to 60 mins by spectrophotometric analysis relative to control
How it was run: (§3)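 β-lactamase-negative E. coli SNO3 carrying blaVIM-2, blaGIM-1 or blaNDM-1 in pET26b(+). Hydrolysis of the reporter substrate followed as the initial slope over up to 60 min. Percent inhibition calculated from slopes relative to a no-inhibitor control; EDTA used as positive control.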

[3] = target: Beta-lactamase VIM-2 (Pseudomonas aeruginosa) (UniProt Q9K2N0); assay: Inhibition of Pseudomonas aeruginosa 301-5473 VIM-2 expressed in Escherichia coli SNO3 whole cells using nitrocefin as substrate at 250 uM preincubated for 20 mins followed by substrate addition measured every min up to 60 mins by spectrophotometric analysis relative to control; how it was run: as §3
[4] = target: GIM-1 protein (Pseudomonas aeruginosa) (UniProt Q704V1); assay: Inhibition of Pseudomonas aeruginosa GIM-1 expressed in Escherichia coli SNO3 whole cells using nitrocefin as substrate at 250 uM preincubated for 20 mins followed by substrate addition measured every min up to 60 mins by spectrophotometric analysis relative to control; how it was run: as §3
[5] = Inhibition of Klebsiella pneumoniae 6His-tagged NDM1 (G36 to R280 residues) expressed in Escherichia coli BL21 Star(DE3) pLysS using imipenem as substrate preincubated for 5 mins followed by substrate addition by spectrophotometric analysis; how it was run: as §1
Klebsiella pneumoniae [6] = assay: Growth inhibition of Klebsiella pneumoniae K66-45 after 20 hrs
[7] = target: Beta-lactamase VIM-2 (Pseudomonas aeruginosa) (UniProt Q9K2N0); assay: Inhibition of VIM-2 in Pseudomonas aeruginosa K34-7 assessed as potentiation of meropenem-induced antimicrobial activity by measuring meropenem MIC at 125 uM after 20 hrs (reference value: 32 to 64 mg/L)
Escherichia coli [8] = assay: Inhibition of VIM-29 in Escherichia coli 50639799 assessed as potentiation of meropenem-induced antimicrobial activity by measuring meropenem MIC at 125 uM after 20 hrs (reference value: 8 to 32 mg/L)
Pseudomonas aeruginosa [9] = assay: Growth inhibition of Pseudomonas aeruginosa K34-7 after 20 hrs
Klebsiella pneumoniae [10] = assay: Inhibition of NDM-1 in Klebsiella pneumoniae K66-45 assessed as potentiation of meropenem-induced antimicrobial activity by measuring meropenem MIC at 125 uM after 20 hrs (reference value: 32 to 64 mg/L)
Pseudomonas aeruginosa [11] = assay: Selectivity ratio of IC50 for Pseudomonas aeruginosa 301-5473 6His-tagged VIM-2 (V27 to E268 residues) expressed in Escherichia coli BL21 Star(DE3) pLysS to IC50 for Pseudomonas aeruginosa 6His-tagged GIM-1 (Q19 to D250 residues) expressed in Escherichia coli BL21 Star(DE3) pLysS; how it was run: as §2
Escherichia coli [12] = assay: Growth inhibition of Escherichia coli 50639799 after 20 hrs
[13] = Selectivity ratio of IC50 for Pseudomonas aeruginosa 6His-tagged GIM-1 (Q19 to D250 residues) expressed in Escherichia coli BL21 Star(DE3) pLysS to IC50 for Klebsiella pneumoniae 6His-tagged NDM1 (G36 to R280 residues) expressed in Escherichia coli BL21 Star(DE3) pLysS
Pseudomonas aeruginosa [14] = assay: Selectivity ratio of IC50 for Pseudomonas aeruginosa 6His-tagged GIM-1 (Q19 to D250 residues) expressed in Escherichia coli BL21 Star(DE3) pLysS to IC50 for Pseudomonas aeruginosa 301-5473 6His-tagged VIM-2 (V27 to E268 residues) expressed in Escherichia coli BL21 Star(DE3) pLysS
Beta-lactamase VIM-2 [15] = target: T1, Beta-lactamase VIM-2; assay: Inhibition of Pseudomonas aeruginosa VIM-2 expressed in Escherichia coli NCB326-1B2 using nitrocefin as substrate after 5 mins by spectrophotometric analysis

Sequence of GIM-1 protein (Pseudomonas aeruginosa) (Q704V1 as listed by the source): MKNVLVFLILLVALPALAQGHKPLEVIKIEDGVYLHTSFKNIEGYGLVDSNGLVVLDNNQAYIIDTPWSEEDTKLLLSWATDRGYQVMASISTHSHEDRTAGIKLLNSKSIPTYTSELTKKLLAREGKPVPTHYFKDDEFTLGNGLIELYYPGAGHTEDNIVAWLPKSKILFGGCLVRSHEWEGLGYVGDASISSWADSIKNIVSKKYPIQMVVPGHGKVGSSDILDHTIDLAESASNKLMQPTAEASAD
Sequence of GIM-1 protein (Q704V1 whole entry, the tested form may be a part): as the sequence (Q704V1 as listed by the source) above

Structure (SMILES) | IC50 (GIM-1 protein; read-out: IC50) [µM] | IC50 (Beta-lactamase VIM-2 [1]) [µM] | inhibition (Klebsiella pneumoniae [2]) | inhibition [3] | inhibition [4] | IC50 ([5]; read-out: IC50) [µM] | MIC (Klebsiella pneumoniae [6]) [µg/mL] | MIC [7] [µg/mL] | MIC (Escherichia coli [8]) [µg/mL] | MIC (Pseudomonas aeruginosa [9]) [µg/mL] | MIC (Klebsiella pneumoniae [10]) [µg/mL] | Ratio IC50 (Pseudomonas aeruginosa [11]) | MIC (Escherichia coli [12]) [µg/mL] | Ratio IC50 [13] | Ratio IC50 (Pseudomonas aeruginosa [14]) | IC50 (Beta-lactamase VIM-2 [15]) [µM] | IC50 (GIM-1 protein) | IC50 [5]
CCOP(=O)(OCC)C(CCc1ccccc1)CSC(C)=O (configuration not stated) | 18 | 133 | inactive | 17% | 25% | – | – | – | – | – | – | – | – | – | – | – | – | –
CC(=O)SCC(CCc1ccccc1)P(=O)(O)O (configuration not stated) | 12 | 2.3 | 39% | 94% | 40% | 2.9 | – | – | – | – | – | – | – | – | – | – | – | –
CCOP(=O)(OCC)C(CS)CCc1ccccc1 (configuration not stated) | 0.18 | 0.89 | 33% | 78% | 64% | 2.2 | > 500 | 32 | 8 | > 500 | 32 | 5 | – | – | – | – | – | –
CC(=O)SCC(CCCCc1ccccc1)P(=O)(O)O (configuration not stated) | 20 | 1.8 | 37% | 97% | 50% | 2.5 | > 500 | 32 | 2 | > 500 | 32 | – | – | – | – | – | – | –
CC(=O)SCC(CCCc1ccccc1)P(=O)(O)O (configuration not stated) | 26 | 4.7 | 38% | 95% | 37% | 6.6 | > 500 | 32 | 1 | > 500 | 32 | – | > 1000 | – | – | – | – | –
O=P(O)(O)C(CS)CCc1ccccc1 (configuration not stated) | 23 | 7.8 | 42% | 92% | 37% | 5.9 | > 500 | 32 | 4 | > 500 | 32 | – | – | 2 to 4 | 2 to 4 | – | – | –
O=P(O)(O)C(CO)CCc1ccccc1 (configuration not stated) | 99 | 27 to 35 | 3.75% | 61% | 23% | 59 | – | – | – | – | – | – | – | – | – | – | – | –
CCOP(=O)(OCC)C(CCCc1ccccc1)CSC(C)=O (configuration not stated) | 26 | 34 | inactive | 14% | 21% | – | > 1000 | 32 | 4 to 8 | > 1000 | 64 | – | > 1000 | – | – | – | – | –
CC(=O)SCC(CCCc1ccccc1)c1nnn[nH]1 (configuration not stated) | 162 to 163 | 42 | – | 77% | 20% | 144 | – | – | – | – | – | – | – | – | – | – | – | –
CCOP(=O)(OCC)C(CS)CCCc1ccccc1 (configuration not stated) | 0.31 | 0.38 | 62% | 79% | 48% | 1.8 | > 500 | 32 | 8 | > 500 | 32 | – | – | – | – | – | – | –
CCOP(=O)(OCC)C(CCCCc1ccccc1)CSC(C)=O (configuration not stated) | 13 | 20 | inactive | 12% | 25% | – | – | – | – | – | – | – | – | – | – | – | – | –
c1ccc(CCCC(CSC2CCCCC2)c2nnn[nH]2)cc1 (configuration not stated) | 36 to 162 | 5 | inactive | 73% | 8% | 10 | – | – | – | – | – | – | – | – | – | – | – | –
O=P(O)(O)C(CO)CCCCc1ccccc1 (configuration not stated) | > 10 | 4.5 | 4% | 88% | 14% | 127 | – | – | – | – | – | – | – | – | – | – | – | –
O=P(O)(O)C(CO)CCCc1ccccc1 (configuration not stated) | > 10 | 34 | – | 66% | 16% | 77 | – | – | – | – | – | – | – | – | – | – | – | –
O=P(O)(O)C(CS)CCCc1ccccc1 (configuration not stated) | 28 | 33.2 | 45% | 95% | 46% | 7.1 | 1000 (≈ 3840 µM) | 32 | 1 | 1000 (≈ 3840 µM) | 32 | – | > 1000 | – | – | – | – | –
O=P(O)(O)C(CS)CCCCc1ccccc1 (configuration not stated) | 16 | 8.6 | 42% | 94% | 31% | 8.5 | – | – | – | – | – | – | – | 2 to 4 | 2 to 4 | – | – | –
SCC(CCCc1ccccc1)c1nnn[nH]1 (configuration not stated) | 68 | 28 | 16% | 67% | 25% | 12 | – | – | – | – | – | – | – | – | – | – | – | –
CCOP(=O)(OCC)C(CO)CCCc1ccccc1 (configuration not stated) | > 10 | > 10 | inactive | inactive | inactive | > 10 | – | – | – | – | – | – | – | – | – | – | – | –
CC(=O)SCC(Cc1ccccc1)c1nnn[nH]1 (configuration not stated) | 203 | 67 | 32% | 76% | 55% | 81 | – | – | – | – | – | – | – | – | – | – | – | –
O=C(O)C(CS)CCCCc1ccccc1 (configuration not stated) | – | 2.9 | – | – | – | 56 | – | – | – | – | – | – | – | – | – | 1.1 | – | –
CCOP(=O)(OCC)C(CO)CCCCc1ccccc1 (configuration not stated) | 280 | > 10 | 1% | inactive | 4% | > 10 | – | – | – | – | – | – | – | – | – | – | – | –
CCOP(=O)(OCC)C(CO)CCc1ccccc1 (configuration not stated) | > 10 | > 10 | – | – | – | > 10 | – | – | – | – | – | – | – | – | – | – | – | –
CCOP(=O)(OCC)C(CS)CCCCc1ccccc1 (configuration not stated) | – | 1.67 | – | – | – | – | – | – | – | – | – | – | – | – | – | – | Nd(Insoluble) | Nd(Insoluble)
